Assay results from different studies.
Compare with care: the assays were run in different laboratories.
EGFR L861Q: Epidermal growth factor receptor (EGFR, Homo sapiens, UniProt P00533, L861Q)
EGFR A750P/del747-749: Epidermal growth factor receptor (EGFR, Homo sapiens, UniProt P00533, A750P/del747-749)
EGFR del752-759: Epidermal growth factor receptor (EGFR, Homo sapiens, UniProt P00533, del752-759)
EGFR del746-750: Epidermal growth factor receptor (EGFR, Homo sapiens, UniProt P00533, del746-750)
EGFR del747-752/P753S: Epidermal growth factor receptor (EGFR, Homo sapiens, UniProt P00533, del747-752/P753S)
EGFR L858R: Epidermal growth factor receptor (EGFR, Homo sapiens, UniProt P00533, L858R)
EGFR G719C: Epidermal growth factor receptor (EGFR, Homo sapiens, UniProt P00533, G719C)
EGFR G719S: Epidermal growth factor receptor (EGFR, Homo sapiens, UniProt P00533, G719S)
EGFR L858R/T790M: Epidermal growth factor receptor (EGFR, Homo sapiens, UniProt P00533, L858R/T790M)
EGFR: Epidermal growth factor receptor (EGFR, Homo sapiens, UniProt P00533)
EGFR del747-750/T751S: Epidermal growth factor receptor (EGFR, Homo sapiens, UniProt P00533, del747-750/T751S)

| SMILES | target | assay | conditions | remaining binding [%] |
| --- | --- | --- | --- | --- |
| CN(C)C(=O)Cn1cc(-c2nc(C3(c4ccc(-c5cnc(N)nc5)cc4)CC3)no2)cn1 | EGFR L861Q | cell-free assay, competition with immobilised ligand | 1 µM | 100 |
| O=C(c1ccc(Nc2ncc(Cl)c(-c3cc4ccccc4s3)n2)cc1)N1CCC(N2CCCC2)CC1 | EGFR A750P/del747-749 | binding, competition with immobilised ligand | 1 µM | 86 |
| CCN1CCN(Cc2ccc(C(=O)Nc3ccc(C)c(Oc4ccc5c(c4)CC(=O)N5)c3)cc2C(F)(F)F)CC1 | EGFR del752-759 | binding, competition with immobilised ligand | 1 µM | 100 |
| O=C(c1ccc(Nc2nccc(-c3cc4ccccc4s3)n2)cc1)N1CCC(N2CCCC2)CC1 | EGFR del746-750 | binding, competition with immobilised ligand | 1 µM | 100 |
| Nc1ncc2c(n1)-c1c([nH]c3ccc(C#CC4CC4)cc13)CCCC2 | EGFR del747-752/P753S | binding, competition with immobilised ligand | 1 µM | 56 |
| COc1ccnn2ncc(-c3ccnc(N(C)C)n3)c12 | EGFR L858R | binding | 1 µM | 100 |
| CN1CCN(c2ccc(Nc3nccc(-c4cccc([N+](=O)[O-])c4)n3)cc2C(F)(F)F)CC1 | EGFR del752-759 | binding | 10 µM | 74 |
| CN(C)c1nccc(-c2cnc3ncccn23)n1 | EGFR del752-759 | binding | 1 µM | 100 |
| COc1cnc(Nc2cccc(S(N)(=O)=O)c2)nc1N1CCN(c2ccccc2)C(=O)C1 | EGFR G719C | binding, competition with immobilised ligand | 1 µM | 100 |
| COc1ncc2cc3ccccc3nc2c1C#N | EGFR G719S | cell-free assay, competition with immobilised ligand | 5 µM | 95 |
| CN([C@@H]1CCc2c(CC(=O)O)c3ccccc3n2C1)S(=O)(=O)c1ccc(F)cc1 | EGFR A750P/del747-749 | cell-free assay, competition with immobilised ligand | 1 µM | 100 |
| Cc1cnc(Nc2ccc(C(=O)N3CCC(N4CCCC4)CC3)cc2)nc1-c1cc2ccccc2s1 | EGFR L858R/T790M | binding, competition with immobilised ligand | 1 µM | 59 |
| O=C(Nc1c[nH]nc1C(=O)NC1CCNCC1)c1cc(F)cc(F)c1 | EGFR del747-752/P753S | binding, competition with immobilised ligand | 1 µM | 100 |
| c1cnn2ncc(-c3ccnc(N4CCC45COC5)n3)c2c1 | EGFR | binding | 1 µM | 100 |
| O=C(NCCCN1CCOCC1)c1ccc(Nc2nccc(-c3cc4ccccc4s3)n2)cc1 | EGFR del747-752/P753S | binding, competition with immobilised ligand | 1 µM | 92 |
| c1ccc(N2CCN(Cc3nc4ccccc4[nH]3)CC2)nc1 | Epidermal growth factor receptor (EGFR, Homo sapiens, UniProt P00533, T790M) | cell-free assay, competition with immobilised ligand | 1 µM | 99 |
| C[C@H]1CCN(c2nccc(-c3cnn4ncccc34)n2)C1 | EGFR del746-750 | binding | 1 µM | 71 |
| CCN(CC)Cc1cc(Nc2ccnc3cc(Cl)ccc23)ccc1O | EGFR | cell-free assay, competition with immobilised ligand | 10 µM | 91 |

| SMILES | target | assay | conditions | remaining binding [%] |
| --- | --- | --- | --- | --- |
| c1cncc(-c2cccc(Nc3nccc(NC4CCCCC4)n3)c2)c1 | EGFR L858R | binding, competition with immobilised ligand | 10 µM | 58 |
| CNC(=O)[C@@H]1CC[C@@H](n2c(-c3ccc4cnccc4c3)nc3ccc(C(=O)NCc4cccc(C(N)=O)c4)cc32)C1 | EGFR G719S | binding, competition with immobilised ligand | 1 µM | 100 |
| N[C@H]1CCN(c2nccc(-c3cnn4ncccc34)n2)C1 | EGFR L858R | binding | 1 µM | 100 |
| O=C(NCCCN1CCOCC1)c1ccc(Nc2ncc(Cl)c(-c3ccc(Cl)s3)n2)cc1 | EGFR del746-750 | binding, competition with immobilised ligand | 1 µM | 92 |
| Cc1cnn2ncc(-c3ccnc(N(C)C)n3)c2c1 | EGFR L858R | binding | 1 µM | 100 |
| CN1CCN(c2ccc(Nc3nccc(-c4ccccc4)n3)cc2C(F)(F)F)CC1 | EGFR L858R | binding | 10 µM | 84 |
| CCCOc1ccc([C@@H]2[C@@H](C(=O)O)[C@H](c3ccc4c(c3)OCO4)CN2CC(=O)Nc2c(CC)cccc2CC)cc1 | EGFR L861Q | cell-free assay, competition with immobilised ligand | 1 µM | 100 |
| O=C(NCC1CCOCC1)c1n[nH]cc1NC(=O)c1c(F)cccc1F | EGFR G719C | binding, competition with immobilised ligand | 1 µM | 100 |
| FC(F)(F)Oc1cccc(-c2cnc3ccc(-c4ccncc4)nn23)c1 | EGFR | cell-free assay, competition with immobilised ligand | 5 µM | 79 |
| Cc1ccc(NC(=O)c2ccc(CN3CCN(C)CC3)cc2)cc1Nc1nccc(-c2cccnc2)n1 | EGFR | cell-free assay, competition with immobilised ligand | 0.1 µM | 100 |
| NS(=O)(=O)c1cc(NC(=O)C2(c3ccccc3Cl)CC2)ccc1Oc1cccc(Cl)c1 | EGFR del747-752/P753S | cell-free assay, competition with immobilised ligand | 1 µM | 57 |
| O=C(c1ccc(Nc2ncc(Cl)c(-c3ccc(Cl)s3)n2)cc1)N1CCC(N2CCCC2)CC1 | EGFR del747-750/T751S | binding, competition with immobilised ligand | 1 µM | 100 |
| C[C@H](c1cccc(C#N)c1)n1cc(Cl)cc(C(N)=O)c1=N | EGFR L858R | cell-free assay, competition with immobilised ligand | 1 µM | 86 |
| COc1cnc(Nc2cccc(S(N)(=O)=O)c2)nc1N1CCN(c2ccccc2)CC1 | EGFR L858R | binding, competition with immobilised ligand | 1 µM | 89 |
| O=C(NCCCC1CCCCC1)c1ccc(CNC(=O)c2cnn(-c3ccccc3)c2C(F)(F)F)cc1 | EGFR L858R/T790M | cell-free assay, competition with immobilised ligand | 0.1 µM | 95 |
| CN(c1nccc(-c2cnn3ncccc23)n1)C1CC1 | EGFR L858R | binding | 1 µM | 100 |
| CN(C)C(=O)Cn1cc(-c2nc([C@@](C)(c3ccc(-c4cnc(N)nc4)cc3)C3CC3)no2)cn1 | EGFR | cell-free assay, competition with immobilised ligand | 1 µM | 93 |
| O=C(NC1CCC1)c1ccc2nc(-c3cccc(NS(=O)(=O)NCCN4CCCCC4)c3)cn2c1 | EGFR del747-750/T751S | cell-free assay, competition with immobilised ligand | 10 µM | 100 |
